This is an account of results in ChEMBL document CHEMBL1141143, “Novel 17beta-substituted conformationally constrained neurosteroids that modulate GABA A receptors” (J Med Chem, 2005).

Each structure is given as a SMILES string.

The target of the assay is GABA-A receptor; anion channel (Rattus norvegicus) (UniProt O09028+P15431+P18506+P18508+P19969+P20236+P23574+P23576+P28471+P28473+P30191+P62813+P63079+P63138+Q91ZM7+Q9ES14). The experiment in a line: Displacement of [3H]EBOB from GABA-A receptors of rat cerebellum. It is filed as tissue-based. The method in brief: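 Rat cerebellar synaptosomal membranes: homogenized in 0.32 M sucrose, differentially centrifuged, water-lysed, Tris HCl (pH 7.4) washed, frozen; thawed membranes spun in 50 mM Tris HCl with 0.2 M NaCl. Incubated 2 h at 25 °C with 1 nM [3H]EBOB; nonspecific binding with 50 µM picrotoxin. Duplicates filtered on GF/B. Specific binding ratio with/without steroid fitted by nonlinear regression; mean ± SEM.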
On the technique in general: In a radioligand displacement assay an active substance lowers the binding of a labelled ligand.
Compound `C#C[C@H](O)[C@H]1CC[C@H]2[C@@H]3CC[C@H]4C[C@H](O)CC[C@]4(C)[C@H]3CC[C@]12C` had a Ks of 494 nM.
Then `C[C@]12CC[C@@H](O)C[C@@H]1CC[C@@H]1[C@@H]2CC[C@]2(C)[C@@H](C#CBr)CC[C@@H]12`, with 350 nM; and `CC(=O)[C@H]1CC[C@H]2[C@@H]3CC[C@H]4C[C@H](O)CC[C@]4(C)[C@H]3CC[C@]12C`, with 198 nM; and `COc1ccc(C#C[C@H](O)[C@H]2CC[C@H]3[C@@H]4CC[C@H]5C[C@H](O)CC[C@]5(C)[C@H]4CC[C@]23C)cc1`, with 1640 nM.
`C#C[C@@H](OC)[C@H]1CC[C@H]2[C@@H]3CC[C@H]4C[C@H](O)CC[C@]4(C)[C@H]3CC[C@]12C`: the Ks came to 802 nM.
On to `Cc1ccc(C#C[C@H]2CC[C@H]3[C@@H]4CC[C@H]5C[C@H](O)CC[C@]5(C)[C@H]4CC[C@]23C)cc1`, for which the Ks came out at 4100 nM.
Then `COc1ccc(C#C[C@@H](O)[C@H]2CC[C@H]3[C@@H]4CC[C@H]5C[C@H](O)CC[C@]5(C)[C@H]4CC[C@]23C)cc1`, with 870 nM; and `C#C[C@H](OC)[C@H]1CC[C@H]2[C@@H]3CC[C@H]4C[C@H](O)CC[C@]4(C)[C@H]3CC[C@]12C`, with 924 nM.
On to `C#CC(=O)[C@H]1CC[C@H]2[C@@H]3CC[C@H]4C[C@H](O)CC[C@]4(C)[C@H]3CC[C@]12C`, for which the Ks worked out at 844 nM.
Then `C=C=C[C@H](O)[C@H]1CC[C@H]2[C@@H]3CC[C@H]4C[C@H](O)CC[C@]4(C)[C@H]3CC[C@]12C`, with 810 nM; and `C#C[C@@H](O)[C@H]1CC[C@H]2[C@@H]3CC[C@H]4C[C@H](O)CC[C@]4(C)[C@H]3CC[C@]12C`, with 145 nM.
`C=C=C[C@@H](O)[C@H]1CC[C@H]2[C@@H]3CC[C@H]4C[C@H](O)CC[C@]4(C)[C@H]3CC[C@]12C` showed a Ks of 2.8 nM.
As to `CC(O)C#C[C@H]1CC[C@H]2[C@@H]3CC[C@H]4C[C@H](O)CC[C@]4(C)[C@H]3CC[C@]12C` (stereo partly drawn), the Ks was 946 nM.
